In brackets after ≈: the same amount, converted by molar mass.
Experiments:
[1] = tested on: Salmonella typhimurium; assay: Mutagenicity in Salmonella typhimurium TA98 at 5 mg/ml after 48 hrs by AMES MPF assay in absence of Sprague-Dawley rat liver microsomal S9 fraction relative to baseline; assay type: toxicity, organism-based; conditions: salmonella enterica subsp. enterica serovar typhimurium
In short: (§1)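 Ames MPF fluctuation test with TA98/TA100. Overnight cultures (37 °C, 14–16 h) mixed with exposure medium; ±Aroclor-1254-induced rat liver S9 (final 4.5% v/v). Compounds in DMSO, 0.156–5 mg/mL. 90 min exposure at 37 °C, then indicator medium; 48 wells per concentration, 48 h at 37 °C, in triplicate. Yellow wells counted; fold induction over baseline (mean + 1 SD of zero-dose control).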

[2] = tested on: Aspergillus flavus; assay: Antifungal activity against Aspergillus flavus NRRL 980 after 72 hrs by broth microdilution assay; assay type: functional; conditions: NRRL 980, 72 h
In short: (§2)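 Compounds dissolved in DMSO, diluted in sterile distilled water from 4 to 0.0039 mg/mL. Molds grown on PDA at 25 °C for 5 days, suspended in double-strength PDB at 10⁵ spores/mL. Incubated at 25 °C for 72 h; mycelial growth read under stereo microscope. MIC = lowest concentration inhibiting visible growth. Ketoconazole reference.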

[3] = tested on: Aspergillus parasiticus; assay: Antifungal activity against Aspergillus parasiticus NRRL 465 after 72 hrs by broth microdilution assay; assay type: functional; conditions: NRRL 465, 72 h; in short: as §2
[4] = tested on: A549; assay: Antiproliferative activity against human A549 cells after 24 hrs by XTT assay; assay type: functional, cell-based; conditions: A549, 24 h
In short: (§3)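 A549 cells in RPMI and NIH/3T3 cells in DMEM, each with fetal calf serum, antibiotics and 7.5% NaHCO₃, at 37 °C, 5% CO₂. Seeded at 20,000 cells/well, 24 h, then compounds added in medium at 500–3.9 doses (final DMSO <0.1%) for 24 h. XTT read after 3 h at 480 nm (ref 680 nm). IC₅₀ by non-linear regression; triplicates; cisplatin control.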

[5] = tested on: Salmonella typhimurium; assay: Mutagenicity in Salmonella typhimurium TA98 at 0.3125 mg/ml after 48 hrs by AMES MPF assay in presence of Sprague-Dawley rat liver microsomal S9 fraction relative to baseline; assay type: toxicity, organism-based; conditions: salmonella enterica subsp. enterica serovar typhimurium; in short: as §1
[6] = tested on: Salmonella typhimurium; assay: Mutagenicity in Salmonella typhimurium TA98 at 2.5 mg/ml after 48 hrs by AMES MPF assay in presence of Sprague-Dawley rat liver microsomal S9 fraction relative to baseline; assay type: toxicity, organism-based; conditions: salmonella enterica subsp. enterica serovar typhimurium; in short: as §1
[7] = tested on: Aspergillus niger; assay: Antifungal activity against Aspergillus niger ATCC 1094 after 72 hrs by broth microdilution assay; assay type: functional; conditions: ATCC 1094, 72 h; in short: as §2
[8] = tested on: Salmonella typhimurium; assay: Mutagenicity in Salmonella typhimurium TA98 at 0.625 mg/ml after 48 hrs by AMES MPF assay in absence of Sprague-Dawley rat liver microsomal S9 fraction relative to baseline; assay type: toxicity, organism-based; conditions: salmonella enterica subsp. enterica serovar typhimurium; in short: as §1
[9] = tested on: Salmonella typhimurium; assay: Mutagenicity in Salmonella typhimurium TA98 at 0.156 mg/ml after 48 hrs by AMES MPF assay in presence of Sprague-Dawley rat liver microsomal S9 fraction relative to baseline; assay type: toxicity, organism-based; conditions: salmonella enterica subsp. enterica serovar typhimurium; in short: as §1
[10] = tested on: Pichia kudriavzevii; assay: Antifungal activity against Candida krusei NRLL Y 7179 after 48 hrs by broth microdilution assay; assay type: functional; conditions: NRLL Y 7179, 48 h
In short: (§4)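 Broth microdilution of DMSO stocks serially diluted in sterile water (4 to 0.0039 mg/mL). Yeasts grown on SDA at 37 °C for 24 h, suspended in double-strength PDB at 10⁵ spores/mL. Incubated at 37 °C for 48 h, then sprayed with 0.5% aqueous TTC. MIC = lowest concentration inhibiting visible growth. Ketoconazole reference.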

[11] = tested on: Nakaseomyces glabratus; assay: Antifungal activity against Candida glabrata clinical isolate after 48 hrs by broth microdilution assay; assay type: functional; in short: as §4
[12] = tested on: Salmonella typhimurium; assay: Mutagenicity in Salmonella typhimurium TA98 at 0.156 mg/ml after 48 hrs by AMES MPF assay in absence of Sprague-Dawley rat liver microsomal S9 fraction relative to baseline; assay type: toxicity, organism-based; conditions: salmonella enterica subsp. enterica serovar typhimurium; in short: as §1
[13] = tested on: Salmonella typhimurium; assay: Mutagenicity in Salmonella typhimurium TA100 at 5 mg/ml after 48 hrs by AMES MPF assay in absence of Sprague-Dawley rat liver microsomal S9 fraction relative to baseline; assay type: toxicity, organism-based; conditions: salmonella enterica subsp. enterica serovar typhimurium; in short: as §1
[14] = tested on: Salmonella typhimurium; assay: Mutagenicity in Salmonella typhimurium TA98 at 0.625 mg/ml after 48 hrs by AMES MPF assay in presence of Sprague-Dawley rat liver microsomal S9 fraction relative to baseline; assay type: toxicity, organism-based; conditions: salmonella enterica subsp. enterica serovar typhimurium; in short: as §1
[15] = tested on: Salmonella typhimurium; assay: Mutagenicity in Salmonella typhimurium TA100 at 0.625 mg/ml after 48 hrs by AMES MPF assay in absence of Sprague-Dawley rat liver microsomal S9 fraction relative to baseline; assay type: toxicity, organism-based; conditions: salmonella enterica subsp. enterica serovar typhimurium; in short: as §1
[16] = tested on: Salmonella typhimurium; assay: Mutagenicity in Salmonella typhimurium TA100 at 2.5 mg/ml after 48 hrs by AMES MPF assay in absence of Sprague-Dawley rat liver microsomal S9 fraction relative to baseline; assay type: toxicity, organism-based; conditions: salmonella enterica subsp. enterica serovar typhimurium; in short: as §1
[17] = tested on: Salmonella typhimurium; assay: Mutagenicity in Salmonella typhimurium TA98 at 0.3125 mg/ml after 48 hrs by AMES MPF assay in absence of Sprague-Dawley rat liver microsomal S9 fraction relative to baseline; assay type: toxicity, organism-based; conditions: salmonella enterica subsp. enterica serovar typhimurium; in short: as §1
[18] = tested on: Candida albicans; assay: Antifungal activity against Candida albicans ATCC 90028 after 48 hrs by broth microdilution assay; assay type: functional; conditions: ATCC 90028, 48 h; in short: as §4
[19] = tested on: Salmonella typhimurium; assay: Mutagenicity in Salmonella typhimurium TA98 at 1.25 mg/ml after 48 hrs by AMES MPF assay in absence of Sprague-Dawley rat liver microsomal S9 fraction relative to baseline; assay type: toxicity, organism-based; conditions: salmonella enterica subsp. enterica serovar typhimurium; in short: as §1
[20] = tested on: Salmonella typhimurium; assay: Mutagenicity in Salmonella typhimurium TA100 at 0.156 mg/ml after 48 hrs by AMES MPF assay in presence of Sprague-Dawley rat liver microsomal S9 fraction relative to baseline; assay type: toxicity, organism-based; conditions: salmonella enterica subsp. enterica serovar typhimurium; in short: as §1
[21] = tested on: Candida parapsilosis; assay: Antifungal activity against Candida parapsilosis NRLL Y 12696 after 48 hrs by broth microdilution assay; assay type: functional; conditions: Lodderomyces parapsilosis, NRLL Y 12696, 48 h; in short: as §4
[22] = tested on: Salmonella typhimurium; assay: Mutagenicity in Salmonella typhimurium TA100 at 1.25 mg/ml after 48 hrs by AMES MPF assay in absence of Sprague-Dawley rat liver microsomal S9 fraction relative to baseline; assay type: toxicity, organism-based; conditions: salmonella enterica subsp. enterica serovar typhimurium; in short: as §1
[23] = tested on: Salmonella typhimurium; assay: Mutagenicity in Salmonella typhimurium TA100 at 0.156 mg/ml after 48 hrs by AMES MPF assay in absence of Sprague-Dawley rat liver microsomal S9 fraction relative to baseline; assay type: toxicity, organism-based; conditions: salmonella enterica subsp. enterica serovar typhimurium; in short: as §1
[24] = tested on: [Candida] zeylanoides; assay: Antifungal activity against Candida zeylanoides NRLL Y 1774 after 48 hrs by broth microdilution assay; assay type: functional; conditions: Dujonia zeylanoides, NRLL Y 1774, 48 h; in short: as §4
[25] = tested on: Salmonella typhimurium; assay: Mutagenicity in Salmonella typhimurium TA100 at 0.625 mg/ml after 48 hrs by AMES MPF assay in presence of Sprague-Dawley rat liver microsomal S9 fraction relative to baseline; assay type: toxicity, organism-based; conditions: salmonella enterica subsp. enterica serovar typhimurium; in short: as §1
[26] = tested on: Fusarium solani; assay: Antifungal activity against Fusarium solani NRRL 13414 after 72 hrs by broth microdilution assay; assay type: functional; conditions: NRRL 13414, 72 h; in short: as §2
[27] = tested on: Salmonella typhimurium; assay: Mutagenicity in Salmonella typhimurium TA100 at 0.3125 mg/ml after 48 hrs by AMES MPF assay in presence of Sprague-Dawley rat liver microsomal S9 fraction relative to baseline; assay type: toxicity, organism-based; conditions: salmonella enterica subsp. enterica serovar typhimurium; in short: as §1
[28] = tested on: Salmonella typhimurium; assay: Mutagenicity in Salmonella typhimurium TA98 at 2.5 mg/ml after 48 hrs by AMES MPF assay in absence of Sprague-Dawley rat liver microsomal S9 fraction relative to baseline; assay type: toxicity, organism-based; conditions: salmonella enterica subsp. enterica serovar typhimurium; in short: as §1
[29] = tested on: Salmonella typhimurium; assay: Mutagenicity in Salmonella typhimurium TA100 at 1.25 mg/ml after 48 hrs by AMES MPF assay in presence of Sprague-Dawley rat liver microsomal S9 fraction relative to baseline; assay type: toxicity, organism-based; conditions: salmonella enterica subsp. enterica serovar typhimurium; in short: as §1
[30] = tested on: Salmonella typhimurium; assay: Mutagenicity in Salmonella typhimurium TA100 at 0.3125 mg/ml after 48 hrs by AMES MPF assay in absence of Sprague-Dawley rat liver microsomal S9 fraction relative to baseline; assay type: toxicity, organism-based; conditions: salmonella enterica subsp. enterica serovar typhimurium; in short: as §1
[31] = tested on: Candida tropicalis; assay: Antifungal activity against Candida tropicalis NRLL Y 12968 after 48 hrs by broth microdilution assay; assay type: functional; conditions: NRLL Y 12968, 48 h; in short: as §4
[32] = tested on: Salmonella typhimurium; assay: Mutagenicity in Salmonella typhimurium TA98 at 1.25 mg/ml after 48 hrs by AMES MPF assay in presence of Sprague-Dawley rat liver microsomal S9 fraction relative to baseline; assay type: toxicity, organism-based; conditions: salmonella enterica subsp. enterica serovar typhimurium; in short: as §1
[33] = tested on: Salmonella typhimurium; assay: Mutagenicity in Salmonella typhimurium TA98 at 5 mg/ml after 48 hrs by AMES MPF assay in presence of Sprague-Dawley rat liver microsomal S9 fraction relative to baseline; assay type: toxicity, organism-based; conditions: salmonella enterica subsp. enterica serovar typhimurium; in short: as §1
[34] = tested on: Salmonella typhimurium; assay: Mutagenicity in Salmonella typhimurium TA100 at 5 mg/ml after 48 hrs by AMES MPF assay in presence of Sprague-Dawley rat liver microsomal S9 fraction relative to baseline; assay type: toxicity, organism-based; conditions: salmonella enterica subsp. enterica serovar typhimurium; in short: as §1
[35] = tested on: Salmonella typhimurium; assay: Mutagenicity in Salmonella typhimurium TA100 at 2.5 mg/ml after 48 hrs by AMES MPF assay in presence of Sprague-Dawley rat liver microsomal S9 fraction relative to baseline; assay type: toxicity, organism-based; conditions: salmonella enterica subsp. enterica serovar typhimurium; in short: as §1
[36] = Cytotoxicity against mouse NIH/3T3 cells after 24 hrs by XTT assay; assay type: cell-based; conditions: NIH3T3, 24 h; in short: as §3

MIC [2]: 125 µg/mL (≈ 241 µM)
MIC [3]: 250 µg/mL (≈ 482 µM)
IC50 [4]: 62.5 µg/mL (≈ 120 µM)
MIC [7]: 250 µg/mL (≈ 482 µM)
MIC [10]: 250 µg/mL (≈ 482 µM)
MIC [11]: 125 µg/mL (≈ 241 µM)
MIC [18]: 250 µg/mL (≈ 482 µM)
MIC [21]: 250 µg/mL (≈ 482 µM)
MIC [24]: 250 µg/mL (≈ 482 µM)
MIC [26]: 250 µg/mL (≈ 482 µM)
MIC [31]: 250 µg/mL (≈ 482 µM)
SMILES: Fc1ccc(C2CC(c3ccc(Cl)s3)=NN2c2nc(-c3ccc(Br)cc3)cs2)cc1 (stereo unspecified)
fold change (FC) [1]: 0
fold change (FC) [5]: 0.81
fold change (FC) [6]: 0.68
fold change (FC) [8]: 0
fold change (FC) [9]: 0.68
fold change (FC) [12]: 0
fold change (FC) [13]: 2
fold change (FC) [14]: 0.95
fold change (FC) [15]: 0.33
fold change (FC) [16]: 0.33
fold change (FC) [17]: 0.32
fold change (FC) [19]: 0
fold change (FC) [20]: 2.77
fold change (FC) [22]: 0
fold change (FC) [23]: 1
fold change (FC) [25]: 3.92
fold change (FC) [27]: 3.92
fold change (FC) [28]: 0
fold change (FC) [29]: 5.08
fold change (FC) [30]: 1
fold change (FC) [32]: 0.81
fold change (FC) [33]: 0.81
fold change (FC) [34]: 2.54
fold change (FC) [35]: 3.92
IC50 [36]: > 500 µg/mL

From ChEMBL document CHEMBL3407339, “A novel series of thiazolyl-pyrazoline derivatives: synthesis and evaluation of antifungal activity, cytotoxicity and genotoxicity” (Eur J Med Chem, 2015)
